From ChEMBL document CHEMBL1123747, “N-methyl derivatives of the 5-HT2 agonist 1-(4-bromo-2,5-dimethoxyphenyl)-2-aminopropane” (J Med Chem, 1987)
Activity calls are given as the source filed them. The calls are words filed in the database; no cut-off is given here.

Legend:
[1] = species on record: Rattus norvegicus; assay: The number of responses made on the (R)(-)-DOB appropriate level, generation studies was calculated at dose 4.0 mg / kg; type: functional
Outline: (§1)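 Male Sprague-Dawley rats (n = 6) were trained on a two-lever operant task for sweetened-milk reward to discriminate 0.2 mg/kg (R)-(-)-DOB-HCl ip from 1.0 mL/kg 0.9% saline, with a VI 15-s schedule and 15-min sessions. Test doses were given ip 15 min before a 2.5-min extinction session, in random order, to groups of 3-6 rats. Read-out was % drug-lever responses; fewer than five total responses counted as disrupted.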

[2] = species on record: Rattus norvegicus; assay: The mean responses per minute during the 2.5 min extinction session in the stimulus-generation studies was calculated at dose 7.8 mg / kg; type: functional
Outline: (§2)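 Rats were trained on a two-lever drug-versus-saline discrimination (0.2 mg/kg ip training dose, VI 15-s, food reward). Challenge doses were given ip 15 min before a 2.5-min extinction test, in random order, to groups of 3–6 rats, with at least three training sessions between tests. Response rate is responses per minute over the extinction session.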

[3] = species on record: Rattus norvegicus; assay: The number of responses made on the (R)(-)-DOB appropriate level as a percent of total responses made during the 2.5 min extinction session in the stimulus-generation studies was calculated at dose 2.2 mg / kg; type: functional; outline: as §1
[4] = species on record: Rattus norvegicus; assay: The number of responses made on the (R)(-)-DOB appropriate level, generation studies was calculated at dose 2.0 mg / kg; type: functional; outline: as §1
[5] = molecular target: T1, Serotonin 2 (5-HT2) receptor (Rattus norvegicus, UniProt P30994+P08909+P14842); assay: Affinity towards [3H]- DOB -labeled 5-hydroxytryptamine 2 receptor sites in rat cortical homogenates
[6] = species on record: Rattus norvegicus; assay: The number of animals responding per number of animals receiving the drug(1/4) in the stimulus-generation studies was calculated at dose 8.5 mg / kg; type: functional
Outline: (§3)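 Male Sprague-Dawley rats were trained to discriminate 0.2 mg/kg ip training drug from saline (two levers, VI 15-s, milk reward). Test doses were given ip 15 min pre-session in random order to groups of 3–6. In the 2.5-min extinction session, rats making fewer than five total responses were counted as disrupted. N is animals responding over animals dosed.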

[7] = species on record: Rattus norvegicus; assay: The number of responses made on the (R)(-)-DOB appropriate level as a percent of total responses made during the 2.5 min extinction session in the stimulus-generation studies was calculated at dose 6.0 mg / kg; type: functional; outline: as §1
[8] = species on record: Rattus norvegicus; assay: The number of animals responding per number of animals receiving the drug(3/5) in the stimulus-generation studies was calculated at dose 7.5 mg / kg; type: functional; outline: as §3
[9] = species on record: Rattus norvegicus; assay: The mean responses per minute during the 2.5 min extinction session in the stimulus-generation studies was calculated at dose 2.0 mg / kg; type: functional; outline: as §2
[10] = species on record: Rattus norvegicus; assay: The mean responses per minute during the 2.5 min extinction session in the stimulus-generation studies was calculated at dose 7.5 mg / kg; type: functional; outline: as §2
[11] = species on record: Rattus norvegicus; assay: The mean responses per minute during the 2.5 min extinction session in the stimulus-generation studies was calculated at dose 2.2 mg / kg; type: functional; outline: as §2
[12] = species on record: Rattus norvegicus; assay: The mean responses per minute during the 2.5 min extinction session in the stimulus-generation studies was calculated at dose 6.0 mg / kg; type: functional; outline: as §2
[13] = species on record: Rattus norvegicus; assay: The mean responses per minute during the 2.5 min extinction session in the stimulus-generation studies was calculated at dose 4.0 mg / kg; type: functional; outline: as §2
[14] = species on record: Rattus norvegicus; assay: The number of responses made on the (R)(-)-DOB appropriate level, generation studies was calculated at dose 7.8 mg / kg; type: functional; outline: as §1
[15] = species on record: Rattus norvegicus; assay: The compound was tested for effective dose ( ED 50) against stimulus generation with rats trained to discriminate (R) (-)-DOB from saline.; type: functional
Outline: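 Male Sprague-Dawley rats (n = 6) on a two-lever operant task for sweetened milk, VI 15-s schedule. Trained to discriminate 0.2 mg/kg ip training drug from 1.0 mL/kg 0.9% saline, 15 min pre-session. Test doses were given ip in random order to groups of 3–6, with 15-min pretreatment and a 2.5-min extinction session. ED50 was calculated from dose-response data.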

[16] = species on record: Rattus norvegicus; assay: The number of responses made on the (R)(-)-DOB appropriate level, generation studies was calculated at dose 8.5 mg / kg; NR means not responding; type: functional, organism-based; set-up: dose 8.5 mg / kg; outline: as §1
[17] = species on record: Rattus norvegicus; assay: The number of animals responding per number of animals receiving the drug(3/4) in the stimulus-generation studies was calculated at dose 0.3 mg / kg; type: functional
[18] = species on record: Rattus norvegicus; assay: The number of animals responding per number of animals receiving the drug(3/5) in the stimulus-generation studies was calculated at dose 6.0 mg / kg; type: functional; outline: as §3
[19] = species on record: Rattus norvegicus; assay: The number of animals responding per number of animals receiving the drug(3/5) in the stimulus-generation studies was calculated at dose 7.8 mg / kg; type: functional; outline: as §3
[20] = system: Rattus norvegicus; assay: The number of animals responding per number of animals receiving the drug in the stimulus-generation studies was calculated at dose 2.2 mg/kg; type: functional; outline: as §3
[21] = molecular target: T1, Serotonin 2 (5-HT2) receptor; assay: Affinity towards [3H]- ketanserin-labeled 5-hydroxytryptamine 2 receptor sites in rat cortical homogenates
Outline: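 Label was 0.4 nM [3H]ketanserin, with 11 competitor concentrations run in triplicate and nonspecific binding defined by 1 μM cinanserin. Bound ligand was filtered onto glass fibre and counted by scintillation. IC50 came from nonlinear regression; Ki = IC50/(1+[D]/KD).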

[22] = species on record: Rattus norvegicus; assay: The number of animals responding per number of animals receiving the drug(4/6) in the stimulus-generation studies was calculated at dose 4.0 mg / kg; type: functional; outline: as §1
[23] = species on record: Rattus norvegicus; assay: The number of responses made on the (R)(-)-DOB appropriate level, generation studies was calculated at dose 7.5 mg / kg; type: functional; outline: as §1

**Q.** With `COc1cc(CC(C)N(C)C)c(OC)cc1Br` (stereo not drawn) as the compound, how does the Responding [1] read?
**A.** 29%

**Q.** And the Response rate [2]?
**A.** 4.5

**Q.** And the Responding [3]?
**A.** 6%

**Q.** And the Responding [4]?
**A.** 23%

**Q.** What about the Ki [5] of the same compound?
**A.** 94 nM

**Q.** And the “No. of animals responding/animals receiving drug” value [6]?
**A.** 1

**Q.** And the Responding [7]?
**A.** 38%

**Q.** What about the “No. of animals responding/animals receiving drug” value [8] of the same compound?
**A.** 3

**Q.** And the Response rate [9]?
**A.** 14.6

**Q.** What about the Response rate [10] of the same compound?
**A.** 6.8

**Q.** And the Response rate [11]?
**A.** 14.8

**Q.** And the Response rate [12]?
**A.** 8.1

**Q.** What about the Response rate [13] of the same compound?
**A.** 10.1

**Q.** And the Responding [14]?
**A.** 86%

**Q.** And the ED50 [15]?
**A.** 5.36 mg/kg

**Q.** And the Responding [16]?
**A.** inactive

**Q.** And the “No. of animals responding/animals receiving drug” value [17]?
**A.** 3

**Q.** What about the “No. of animals responding/animals receiving drug” value [18] of the same compound?
**A.** 3

**Q.** And the “No. of animals responding/animals receiving drug” value [19]?
**A.** 3

**Q.** What about the “No. of animals responding/animals receiving drug” value [20] of the same compound?
**A.** 5

**Q.** What about the Ki [21] of the same compound?
**A.** 380 nM

**Q.** What about the “No. of animals responding/animals receiving drug” value [22] of the same compound?
**A.** 4

**Q.** What about the Responding [23] of the same compound?
**A.** 64%
